Test results reported in paper PMC11604526 (Cell Reports Medicine, 2024).
Square brackets hold non-standard residues; d marks the D form. Ends that are not written are not given here. Dmt = Cc1cc(O)cc(C)c1C[C@H](N)C(=O)O; Cha = N[C@@H](CC1CCCCC1)C(=O)O

Experiments:
GAT-1 and Synt1A = GAT-1 and Synt1A total levels and membrane fractions in cultured neurons; type: cell-based, mouse; details: GSNO 50 μM for 6 h; n = 5
In short: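 Primary cortical neurons from E16 mice were grown on poly-L-ornithine in Neurobasal with 2% B27. For membrane fractions, cells were permeabilized in extraction buffer 1 and spun at 1000 ×g for 5 min; the pellet was resuspended in buffer 2B to extract integral membrane proteins. β-Actin was checked to confirm fraction purity. Western blots used anti-GAT-1 and anti-syntaxin1A (both 1:4000) and anti-Na+-K+-ATPase (1:1000).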

[1] = test system: mice with photothrombotic stroke; assay: Motor function; type: in vivo, mouse
In short: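 Photothrombotic stroke was induced with rose bengal, holding body temperature at 37 ± 0.5°C. For grid walking, each mouse walked freely for 5 min on a wire grid 50 cm high. For the cylinder task, mice explored a clear cylinder (15 cm tall, 10 cm diameter) for 5 min, and only rears with both forelimbs clearly visible were timed. Tests ran 7 days before stroke and at set days after stroke.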

[2] = test system: midline-crossing BDA+ fibers, C7 spinal cord; assay: BDA tract tracing, axonal sprouting; type: in vivo, mouse; details: treatment days 5-11 after stroke; BDA day 34, staining day 48; n = 6
In short: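 Contralateral cortex injected at two sites with 10% biotinylated dextran amine on day 34 after stroke. Fourteen days later, mice were transcardially perfused with ice-cold saline, then 4% PFA. Transverse cervical spinal cord and coronal brain sections were cut at 40 μm. BDA+ axons were labelled with streptavidin-Cy3 (1:500). Analysis was blinded.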

[3] = test system: SNARE complex (Synt1A, SNAP-25, VAMP-2); assay: SNARE complex and monomer levels in synaptosomes; type: in vivo, mouse; details: 0.2 pmol/d days 5-7 after stroke, day 8
In short: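 Peri-infarct tissue was homogenised at 4°C in 320 mM sucrose, 1 mM NaHCO3, 1 mM MgCl2 and 0.5 mM CaCl2. The homogenate was spun at 500 ×g for 2 min, and the supernatant at 10,100 ×g for 10 min. The pellet was resuspended in 0.32 M sucrose, layered on 0.8 M sucrose and spun at 9100 ×g for 15 min. The 0.8 M fraction was pelleted at 12,000 ×g for 15 min and taken up in SDS lysis buffer.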

GAT-1 [4] = assay: GAT-1 level and membrane fraction; type: cell-based; details: 100 nM; compared with Tat-Synt1A251-265mut; n = 5
In short: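 HEK293 cells lentivirally expressing GAT-1-EGFP were exposed to peptide at 100 nM. Cells were permeabilised in Extraction Buffer 1 and spun at 1000 ×g for 5 min to split cytosol from membranes. Integral membrane proteins were extracted from the pellet in Extraction Buffer 2B and taken straight to western blot. β-Actin, a cytosolic marker, served to check membrane-fraction purity.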

Synt1A-VAMP-2 complex = assay: Co-IP of Synt1A-VAMP-2 complex in peri-infarct cortex; type: in vivo, mouse; details: microinjection 0.2 pmol/d days 5-7 after stroke; day 8; n = 5
In short: (§1)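 Photothrombotic stroke was induced with rose bengal. Peptide was infused into the peri-infarct cortex through a 33-gauge injector in a guide cannula implanted in the infarct core (AP 0, ML −1.5, DV −1.0 mm from bregma). Dissected tissue was lysed 30 min in ice-cold RIPA and spun at 12,000 ×g for 15 min at 4°C. Lysates were precleared 1 h at 4°C with protein G magnetic beads before co-IP.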

Synt1A-SNAP-25 complex = assay: Co-IP of Synt1A-SNAP-25 complex in peri-infarct cortex; type: in vivo, mouse; details: microinjection 0.2 pmol/d days 5-7 after stroke; day 8; n = 5
In short: as §1

peri-infarct cortex = assay: In vivo LFP and spike recording in peri-infarct cortex; design: species or system mouse; details: infused days 5-11 after stroke; recorded day 12
In short: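 Spike-firing time histograms were built by counting spikes in sequential 1 s bins. Movement-related change was expressed as ((firing events during movement − firing events during stillness)/firing events during stillness) × 100.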

GAT-1 [5] = assay: 3H-GABA uptake in HEK293 cells overexpressing GAT-1; type: cell-based; details: 100 nM; compared with Tat-Synt1A251-265mut (100 nM); n = 5
In short: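 HEK293 cells were kept in MEM with 10% FBS and transduced with lentiviral GAT-1-EGFP. These GAT-1-overexpressing cells were incubated with peptide (100 nM), or with the mutant control peptide at the same concentration, before 3H-GABA uptake was measured.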

[6] = test system: extracellular GABA ([GABA]o); assay: Extracellular GABA in peri-infarct cortex; type: in vivo, mouse; details: microinjection 0.2 pmol/d days 5-7 after stroke; day 8 after stroke; microdialysis; n = 6
In short: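 A CMA7 microdialysis probe was placed in peri-infarct cortex (AP 0, ML −0.65, DV −1.5 mm from bregma). It was perfused at 1 μL/min with bicarbonate-buffered saline containing 10 mM glucose. Dialysate was collected in 20-min fractions over 2 h, and the second fraction was analysed. GABA was measured by ELISA (activator, 37°C for 15 min in the dark, stop solution, A450).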

[7] = test system: layer 5 peri-infarct pyramidal neurons; assay: Whole-cell recordings in acute brain slices from treated mice; type: in vivo, mouse
GAT-1-Synt1A interaction = GAT-1-Synt1A interaction (Mus musculus, UniProt P31648); assay: Synt1A-GAT-1 uncoupling activities of ZLQ series of compounds; details: Figures S4A/S4B; n = 3
[8] = 0.2 pmol/d days 5-7 after stroke, recorded day 8
[9] = compared with Tat-Synt1A251-265mut-treated mice
[10] = compared with sham and Tat-Synt1A251-265mut-treated mice with stroke

N[C@@H](CCC(=O)N[C@@H](CSN=O)C(=O)NCC(=O)O)C(=O)O [GSNO]
membrane contents of GAT-1 and Synt1A in cultured neurons (GAT-1 and Synt1A): significantly increased membrane contents of GAT-1 and Synt1A
total levels of GAT-1 and Synt1A in cultured neurons (GAT-1 and Synt1A): had no effects on the total levels of GAT-1 and Synt1A

Tat-TKKAVKYQSKARRKK [Tat-Synt1A251-265]
motor functions of sham-operated mice ([1]; peptide microinjection, sham-operated mice): had no effect on motor functions of sham-operated mice
number of BDA+ fibers crossing the midline into the denervated spinal cord at the C7 level [2]: significantly increased the number of BDA^+ fibers crossing the midline
Synt1A, SNAP-25, or VAMP-2 monomer (synaptosomes) [3]: did not affect
stroke-induced decreases in SNARE complexes (synaptosomes) ([3]; n = 5-6): reversed stroke-induced decreases in SNARE complexes
expression of GAT-1, HEK293 cells overexpressing GAT-1 (GAT-1 [4]): did not affect
membrane distribution of GAT-1, HEK293 cells overexpressing GAT-1 (GAT-1 [4]): did not affect
stroke-induced decrease in Synt1A-VAMP-2 complex (Synt1A-VAMP-2 complex): reversed stroke-induced decreases
stroke-induced decrease in Synt1A-SNAP-25 complex (Synt1A-SNAP-25 complex): reversed stroke-induced decreases
LFP power in delta (1-3 Hz) and theta (4-12 Hz) oscillations (peri-infarct cortex): significantly enhanced
effects on cortical oscillations in GAT-1 CKO mice (peri-infarct cortex): disappeared in GAT-1 CKO mice
movement-related spike firing rates, WT mice (peri-infarct cortex): reversed stroke-induced decrease in spike firing rates
3H-GABA uptake, HEK293 cells overexpressing GAT-1 (GAT-1 [5]): did not affect
stroke-induced increase in [GABA]o in the peri-infarct cortex [6]: reversed stroke-induced increase in [GABA]o
mEPSCs, sham-operated mice ([7]; 0.2 pmol/d): had no effect on sham-operated mice
mIPSCs, sham-operated mice ([7]; 0.2 pmol/d): had no effect on sham-operated mice
tonic GABA currents (Itonic), sham-operated mice ([7]; 0.2 pmol/d days 5-7, recorded day 8): had no effect on sham-operated mice
effect of stroke on Itonic, GAT-1 CKO mice with stroke [7, 8]: rather than that in GAT-1 CKO mice with stroke
effect of stroke on Itonic, WT mice with stroke [7, 8]: reversed the effect of stroke on Itonic
mEPSC frequency, mice with stroke ([7]; 0.2 pmol/d, day 8 after stroke): reversed stroke-induced decrease in mEPSC frequency
mIPSC frequency, mice with stroke ([7]; 0.2 pmol/d, day 8 after stroke): reversed the stroke-induced decrease in mIPSC frequency
sEPSC amplitude, mice with stroke [7, 9]: but not amplitude
sEPSC frequency, mice with stroke [7, 9]: significantly increased sEPSC frequency
sIPSC amplitude, mice with stroke [7, 10]: but not amplitude
sIPSC frequency, mice with stroke [7, 10]: significantly increased sIPSC frequency
sEPSCs, sham-operated mice ([7]; mouse, in vivo): had no effect on sEPSCs
sIPSCs, sham-operated mice ([7]; mouse, in vivo): had no effect on sIPSCs of sham-operated mice

[dR][Dmt][Cha][dK][dR]-NH2 (N-terminus assumed; SMILES Cc1cc(O)cc(C)c1C[C@H](NC(=O)[C@H](N)CCCNC(=N)N)C(=O)N[C@@H](CC1CCCCC1)C(=O)N[C@H](CCCCN)C(=O)N[C@H](CCCNC(=N)N)C(N)=O) [ZLQ-3]
impairment of motor functions, intranasal 5 mg/kg ([1]; 5 mg/kg intranasally days 5-11 after stroke, test day 12): attenuated the impairment of motor functions
GAT-1-Synt1A uncoupling activity among the ZLQ series (GAT-1-Synt1A interaction): most potent GAT-1-Synt1A uncoupling activity
